Paper PMC3198121 (Journal of Medicinal Chemistry, 2011)

Tests used:
Type in all cases: cell-based
GPR35 [1] = molecular target: T1, GPR35 (Homo sapiens, UniProt Q9HC97); assay: Tango β-arrestin translocation gene reporter assay in Tango GPR35-bla U2OS cells; details: for agonist type in Tango β-arrestin translocation assay: compared to zaprinast; for Tango assays % zaprinast: efficacy relative to zaprinast, Tango GPR35-bla U2OS cells
GPR35 [2] = molecular target: T1, GPR35; assay: DMR agonist assay in HT-29 cells; details: for agonist type in DMR assay: compared to zaprinast; for fold decrease in potency relative to 16a: compared with compound 16a
GPR35 [3] = molecular target: T1, GPR35; assay: DMR agonist assay after shRNA knockdown of GPR35 in HT29; details: all compounds at 10 μM; n = 4; mock transfection as control
Summary of the method: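 HT29 cells seeded at 5000/well on biosensor plates, 24 h at 37 °C, then transiently transfected (Effectene, 0.05 μg plasmid DNA) with GPR35 shRNA in GFP-expressing pGFP-V-RS vector or control plasmid. Medium was renewed next day. About 48 h post-transfection, cells were washed into HBSS (20 mM Hepes, pH 7.1) and equilibrated 1 h at 26 °C. Label-free DMR was recorded kinetically after a 2 min baseline and compound addition.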

GPR35 [4] = molecular target: T1, GPR35; details: HT29; for blockage of the compound-induced DMR by compound 17: compound 17 at 64 μM
GPR35 [5] = molecular target: T1, GPR35; assay: Receptor internalization assay in HT29; details: HT-29; 1 μM 16a, 10 μM 15a; 1 h at 37 °C
Summary of the method: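 HT29 cells seeded at 10000/well on chamber slides, 24 h at 37 °C, then exposed to compound or matching DMSO for 1 h at 37 °C. Cells were fixed in 4% formaldehyde for 15 min and blocked/permeabilized for 2 h (goat serum, BSA, Triton X-100). Staining used anti-GPR35 T-14 (intracellular epitope, 1:500, 24 h), then Alexa Fluor 594 anti-goat (1:500, 1 h RT), with DAPI nuclei. Read by confocal imaging.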

GPR35 [6] = molecular target: T1, GPR35; details: zaprinast 1 μM in DMSO treated cells; n = 90

T1 sequence (Q9HC97 whole entry): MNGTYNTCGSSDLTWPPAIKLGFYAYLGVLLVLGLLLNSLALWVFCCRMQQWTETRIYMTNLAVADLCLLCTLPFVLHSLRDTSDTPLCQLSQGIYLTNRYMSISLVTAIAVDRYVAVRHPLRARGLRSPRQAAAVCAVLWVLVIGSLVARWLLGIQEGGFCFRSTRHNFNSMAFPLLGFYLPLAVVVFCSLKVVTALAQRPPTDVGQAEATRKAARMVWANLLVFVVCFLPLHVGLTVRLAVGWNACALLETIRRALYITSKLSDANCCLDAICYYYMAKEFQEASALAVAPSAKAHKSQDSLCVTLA

Compound	response in Tango assay (GPR35 [1])	agonist type in Tango β-arrestin translocation assay (GPR35 [1])	effect of shRNA knockdown of GPR35 on the compound-induced DMR (GPR35 [3])	blockage of the compound-induced DMR by compound 17 (GPR35 [4])	other results
CC1=C(C#N)C(=C(C#N)C#N)OC1(C)c1ccc(Cl)c(Cl)c1 (centres unmarked) [Compound 1, 2-(3-cyano-5-(3,4-dichlorophenyl)-4,5-dimethylfuran-2(5H)-ylidene)malononitrile]	dose-dependent and saturable responses	partial agonist	significantly attenuated	–	agonist type in DMR assay (GPR35 [2]): full agonist
CC1=C(C#N)C(=C(C#N)C#N)OC1(c1ccccc1)C(F)(F)F (centres unmarked) [Compound 3, 2-(3-cyano-4-methyl-5-phenyl-5-(trifluoromethyl)furan-2(5H)-ylidene)malononitrile]	dose-dependent and saturable responses	partial agonists	–	–	–
CC1=C(C#N)C(=C(C#N)C#N)OC1(C)c1ccc(Cl)c(Cl)c1Cl (centres unmarked) [Compound 5, 2-(3-cyano-4,5-dimethyl-5-(2,3,4-trichlorophenyl)furan-2(5H)-ylidene)malononitrile]	–	–	–	only partially suppressed	fold decrease in potency to trigger DMR signal relative to 1 (GPR35 [2]; DMR EC50, compared with compound 1): 350 fold
CC1=C(C#N)C(=C(C#N)C#N)OC12CCCCC2 [Compound 7, 2-(3-cyano-4-methyl-1-oxaspiro[4.5]dec-3-en-2-ylidene)malononitrile]	detectable responses	partial agonists	–	only partially suppressed	Tango assays % zaprinast (GPR35 [1]): weak
CC1=C(C#N)C(=C(C#N)C#N)OC1(C)c1ccc(F)cc1F (centres unmarked) [Compound 8, 2-(3-cyano-5-(2,4-difluorophenyl)-4,5-dimethylfuran-2(5H)-ylidene)malononitrile]	–	–	–	only partially suppressed	–
CC1=C(C#N)C(=C(C#N)C#N)OC1(C)C [Compound 9, 2-(3-Cyano-4,5,5-trimethylfuran-2(5H)-ylidene)malononitrile]	detectable responses	partial agonists	significantly attenuated	–	Tango assays % zaprinast (GPR35 [1]): weak
O=C(O)c1cc2sccc2s1 [Compound 10, Thieno[3,2-b]thiophene-2-carboxylic Acid]	detectable responses	partial agonists	–	–	fold decrease in potency relative to 16a (GPR35 [2]; DMR EC50): over 600 fold
CCCCCCc1c(C(=O)O)sc2ccsc12 [Compound 11, 3-Hexylthieno[3,2-b]thiophene-2-carboxylic Acid]	detectable responses	partial agonists	–	only partially suppressed	fold decrease in potency relative to 16a (GPR35 [2]; DMR EC50): about 54 fold
CCCCCCc1csc2cc(C(=O)O)sc12 [Compound 12, 6-Hexylthieno[3,2-b]thiophene-2-carboxylic Acid]	detectable responses	partial agonists	–	–	–
Cc1csc2c1sc1cc(C(=O)O)sc12 [Compound 13, 5-Methyldithieno[3,2-b:2′,3′-d]thiophene-2-carboxylic Acid]	detectable responses	partial agonists	significantly attenuated	only partially suppressed	–
CCOC(=O)c1sc2c(Br)csc2c1C [Compound 15a, Ethyl 6-Bromo-3-methylthieno[3,2-b]thiophene-2-carboxylate]	–	–	–	–	internalization of endogenous GPR35 (GPR35 [5]): unable to trigger receptor internalization
Cc1c(C(=O)O)sc2c(Br)csc12 [Compound 16a, 6-Bromo-3-methylthieno[3,2-b]thiophene-2-carboxylic Acid]	dose-dependent and saturable responses	full agonist	significantly attenuated	–	agonist type in DMR assay (GPR35 [2]): full agonist; internalization of endogenous GPR35 (GPR35 [5]): significant internalization
CCCCCCCCc1c(C(=O)O)sc2c(Br)csc12 [Compound 16b, 6-Bromo-3-octylthieno[3,2-b]thiophene-2-carboxylic Acid]	detectable responses	partial agonists	–	–	–
CCCCCCCCCCCc1c(C(=O)O)sc2c(Br)csc12 [Compound 16c, 6-Bromo-3-undecylthieno[3,2-b]thiophene-2-carboxylic Acid]	dose-dependent and saturable responses	partial agonists	–	–	–
COC(=O)c1cnn(-c2ccc(F)cc2F)c1/C=N/NC(=S)NC(C)(C)C [Compound 17, methyl-5-[(tert-butylcarbamothioylhydrazinylidene)methyl]-1-(2,4-difluorophenyl)-pyrazole-4-carboxylate, reference compound]	–	–	–	–	blockage of the zaprinast DMR by compound 17 (GPR35 [4]; compound 17 at 64 μM (highest dose)): almost completely blocked; DMR agonist activity in HT-29 (GPR35 [2]): did not lead to any detectable DMR
CCCOc1ccccc1-c1nc2[nH]nnc2c(=O)[nH]1 [zaprinast, reference compound]	–	–	significantly attenuated	–	zaprinast DMR amplitude in the desensitization step (positive control) (GPR35 [6]): 238 ± 25 pm; Tango assays % zaprinast (GPR35 [1]): 100 ± 7%; DMR assays % zaprinast (GPR35 [2]; efficacy relative to zaprinast, HT-29, DMR amplitude at 8 min post stimulation): 100 ± 5%; DMR amplitude, maximal response (GPR35 [2]; zaprinast 1 μM (saturating dose), about 8 min poststimulation, n = 32): 246 ± 11 pm
